System: Fibroblast
Test: Multiplex assay against human fibroblast
Assay type: toxicity, cell-based
Procedure, shortened: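 On a CQ1 microscope at 37°C and 5% CO2, live cells were imaged after compound addition. They had been stained at seeding with Hoechst33342, BioTracker Green Microtubule Cytoskeleton Dye, MitoTracker Red and Annexin V Alexa Fluor 680. CellPathfinder machine-learning gating assigned cells to Hoechst high-intensity objects or normal cells, normal cells to healthy, pyknosed or fragmented nuclei, and pyknosed cells to mitotic or apoptotic. Tubulin, mitochondrial-mass and membrane-permeability phenotypes are per cents of healthy-nucleus cells.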

[1] = 12 h, 1 µM, compound concentration 1 uM, replicate 1
[2] = 12 h, 1 µM, compound concentration 1 uM, replicate 2
[3] = 12 h, 10 µM, compound concentration 10 uM, replicate 1
[4] = 12 h, 10 µM, compound concentration 10 uM, replicate 2
[5] = 24 h, 1 µM, compound concentration 1 uM, replicate 1
[6] = 24 h, 1 µM, compound concentration 1 uM, replicate 2
[7] = 24 h, 10 µM, compound concentration 10 uM, replicate 1
[8] = 24 h, 10 µM, compound concentration 10 uM, replicate 2
[9] = 48 h, 1 µM, compound concentration 1 uM, replicate 1
[10] = 48 h, 1 µM, compound concentration 1 uM, replicate 2
[11] = 48 h, 10 µM, compound concentration 10 uM, replicate 1
[12] = 48 h, 10 µM, compound concentration 10 uM, replicate 2

COc1ccccc1CN[C@H]1C2CCN(CC2)[C@H]1C(c1ccccc1)c1ccccc1 [CP-96345]
Population Apoptotic (%) [1]: 64%
Population Fragmented Nuclei (%) [1]: 25%
Population Healthy Nuclei (%) [1]: 43%
Population Hoechst High Intensity Objects (%) [1]: 13%
Population Membrane Permeable-Phenotype (%) [1]: 27%
Population Mitochondria Different-Phenotype (%) [1]: 9%
Population Mitotic Cells (%) [1]: 35%
Population Normal (%) [1]: 86%
Population Pyknosed Nuclei (%) [1]: 30%
Population Tubulin-Different-Phenotype (%) [1]: 52%
Total Cell Count [1]: 146
Population Apoptotic (%) [2]: 66%
Population Fragmented Nuclei (%) [2]: 4%
Population Healthy Nuclei (%) [2]: 92%
Population Hoechst High Intensity Objects (%) [2]: 0%
Population Membrane Permeable-Phenotype (%) [2]: 4%
Population Mitochondria Different-Phenotype (%) [2]: 7%
Population Mitotic Cells (%) [2]: 33%
Population Normal (%) [2]: 100%
Population Pyknosed Nuclei (%) [2]: 3%
Population Tubulin-Different-Phenotype (%) [2]: 8%
Total Cell Count [2]: 90
Population Apoptotic (%) [3]: 67%
Population Fragmented Nuclei (%) [3]: 29%
Population Healthy Nuclei (%) [3]: 45%
Population Hoechst High Intensity Objects (%) [3]: 13%
Population Membrane Permeable-Phenotype (%) [3]: 6%
Population Mitochondria Different-Phenotype (%) [3]: 44%
Population Mitotic Cells (%) [3]: 32%
Population Normal (%) [3]: 86%
Population Pyknosed Nuclei (%) [3]: 25%
Population Tubulin-Different-Phenotype (%) [3]: 84%
Total Cell Count [3]: 129
Population Apoptotic (%) [4]: 50%
Population Fragmented Nuclei (%) [4]: 2%
Population Healthy Nuclei (%) [4]: 86%
Population Hoechst High Intensity Objects (%) [4]: 3%
Population Membrane Permeable-Phenotype (%) [4]: 1%
Population Mitochondria Different-Phenotype (%) [4]: 45%
Population Mitotic Cells (%) [4]: 50%
Population Normal (%) [4]: 96%
Population Pyknosed Nuclei (%) [4]: 10%
Population Tubulin-Different-Phenotype (%) [4]: 26%
Total Cell Count [4]: 77
Population Apoptotic (%) [5]: 63%
Population Fragmented Nuclei (%) [5]: 26%
Population Healthy Nuclei (%) [5]: 49%
Population Hoechst High Intensity Objects (%) [5]: 15%
Population Membrane Permeable-Phenotype (%) [5]: 23%
Population Mitochondria Different-Phenotype (%) [5]: 8%
Population Mitotic Cells (%) [5]: 36%
Population Normal (%) [5]: 84%
Population Pyknosed Nuclei (%) [5]: 24%
Population Tubulin-Different-Phenotype (%) [5]: 41%
Total Cell Count [5]: 161
Population Apoptotic (%) [6]: 54%
Population Fragmented Nuclei (%) [6]: 4%
Population Healthy Nuclei (%) [6]: 85%
Population Hoechst High Intensity Objects (%) [6]: 2%
Population Membrane Permeable-Phenotype (%) [6]: 1%
Population Mitochondria Different-Phenotype (%) [6]: 4%
Population Mitotic Cells (%) [6]: 45%
Population Normal (%) [6]: 97%
Population Pyknosed Nuclei (%) [6]: 9%
Population Tubulin-Different-Phenotype (%) [6]: 17%
Total Cell Count [6]: 114
Population Apoptotic (%) [7]: 55%
Population Fragmented Nuclei (%) [7]: 41%
Population Healthy Nuclei (%) [7]: 43%
Population Hoechst High Intensity Objects (%) [7]: 22%
Population Membrane Permeable-Phenotype (%) [7]: 3%
Population Mitochondria Different-Phenotype (%) [7]: 41%
Population Mitotic Cells (%) [7]: 44%
Population Normal (%) [7]: 77%
Population Pyknosed Nuclei (%) [7]: 14%
Population Tubulin-Different-Phenotype (%) [7]: 86%
Total Cell Count [7]: 156
Population Apoptotic (%) [8]: 40%
Population Fragmented Nuclei (%) [8]: 2%
Population Healthy Nuclei (%) [8]: 81%
Population Hoechst High Intensity Objects (%) [8]: 1%
Population Membrane Permeable-Phenotype (%) [8]: 2%
Population Mitochondria Different-Phenotype (%) [8]: 31%
Population Mitotic Cells (%) [8]: 60%
Population Normal (%) [8]: 98%
Population Pyknosed Nuclei (%) [8]: 16%
Population Tubulin-Different-Phenotype (%) [8]: 14%
Total Cell Count [8]: 92
Population Apoptotic (%) [9]: 42%
Population Fragmented Nuclei (%) [9]: 30%
Population Healthy Nuclei (%) [9]: 60%
Population Hoechst High Intensity Objects (%) [9]: 14%
Population Membrane Permeable-Phenotype (%) [9]: 20%
Population Mitochondria Different-Phenotype (%) [9]: 3%
Population Mitotic Cells (%) [9]: 57%
Population Normal (%) [9]: 85%
Population Pyknosed Nuclei (%) [9]: 9%
Population Tubulin-Different-Phenotype (%) [9]: 29%
Total Cell Count [9]: 169
Population Apoptotic (%) [10]: 50%
Population Fragmented Nuclei (%) [10]: 36%
Population Healthy Nuclei (%) [10]: 61%
Population Hoechst High Intensity Objects (%) [10]: 12%
Population Membrane Permeable-Phenotype (%) [10]: 25%
Population Mitochondria Different-Phenotype (%) [10]: 4%
Population Mitotic Cells (%) [10]: 50%
Population Normal (%) [10]: 87%
Population Pyknosed Nuclei (%) [10]: 2%
Population Tubulin-Different-Phenotype (%) [10]: 36%
Total Cell Count [10]: 82
Population Apoptotic (%) [11]: 83%
Population Fragmented Nuclei (%) [11]: 36%
Population Healthy Nuclei (%) [11]: 58%
Population Hoechst High Intensity Objects (%) [11]: 25%
Population Membrane Permeable-Phenotype (%) [11]: 2%
Population Mitochondria Different-Phenotype (%) [11]: 36%
Population Mitotic Cells (%) [11]: 16%
Population Normal (%) [11]: 75%
Population Tubulin-Different-Phenotype (%) [11]: 61%
Total Cell Count [11]: 172
Population Apoptotic (%) [12]: 25%
Population Fragmented Nuclei (%) [12]: 30%
Population Healthy Nuclei (%) [12]: 66%
Population Hoechst High Intensity Objects (%) [12]: 11%
Population Membrane Permeable-Phenotype (%) [12]: 24%
Population Mitochondria Different-Phenotype (%) [12]: 7%
Population Mitotic Cells (%) [12]: 75%
Population Normal (%) [12]: 88%
Population Pyknosed Nuclei (%) [12]: 4%
Population Tubulin-Different-Phenotype (%) [12]: 60%
Total Cell Count [12]: 113

Reference: ChEMBL document CHEMBL4689842, “EUbOPEN Chemogenomics Library wave 1” (2021)
